# Tests used:
# Type in all cases: functional
# Conditions in all cases: 168 h
# Curvularia pallescens [1] = experiment: Fungicidal activity against Cochliobolus pallescens assessed as mycelial inhibition at 100 ppm at 28 +/- 2 degC measured after 7 days by food poison technique
# Procedure, shortened: (§1)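 Poisoned-food test on oatmeal agar. The compound was dissolved in 0.5 cm3 of solvent and mixed into the medium to give the stated ppm. Controls received the same amount of solvent only. A 5 mm mycelial disk, cut from the periphery of a 2-week-old culture, was placed at the plate centre. Plates were incubated 7 days at 28 ± 2 °C, in triplicate. Percent inhibition = (dc − dt)/dc × 100, using mean colony diameters of control (dc) and treatment (dt).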
# Fusarium oxysporum [2] = experiment: Fungicidal activity against Fusarium oxysporum assessed as mycelial inhibition at 100 ppm at 28 +/- 2 degC measured after 7 days by food poison technique; procedure, shortened: as §1
# Fusarium oxysporum [3] = experiment: Fungicidal activity against Fusarium oxysporum assessed as mycelial inhibition at 10 ppm at 28 +/- 2 degC measured after 7 days by food poison technique; procedure, shortened: as §1
# Curvularia pallescens [4] = experiment: Fungicidal activity against Cochliobolus pallescens assessed as mycelial inhibition at 10 ppm at 28 +/- 2 degC measured after 7 days by food poison technique; procedure, shortened: as §1
# Colletotrichum falcatum [5] = experiment: Fungicidal activity against Glomerella tucumanensis assessed as mycelial inhibition at 10 ppm at 28 +/- 2 degC measured after 7 days by food poison technique; procedure, shortened: as §1
# Colletotrichum falcatum [6] = experiment: Fungicidal activity against Glomerella tucumanensis assessed as mycelial inhibition at 100 ppm at 28 +/- 2 degC measured after 7 days by food poison technique; procedure, shortened: as §1
# Curvularia pallescens [7] = experiment: Fungicidal activity against Cochliobolus pallescens assessed as mycelial inhibition at 1000 ppm at 28 +/- 2 degC measured after 7 days by food poison technique; procedure, shortened: as §1
# Fusarium oxysporum [8] = experiment: Fungicidal activity against Fusarium oxysporum assessed as mycelial inhibition at 1000 ppm at 28 +/- 2 degC measured after 7 days by food poison technique; procedure, shortened: as §1
# Colletotrichum falcatum [9] = experiment: Fungicidal activity against Glomerella tucumanensis assessed as mycelial inhibition at 1000 ppm at 28 +/- 2 degC measured after 7 days by food poison technique; procedure, shortened: as §1
# Colletotrichum falcatum [10] = experiment: Fungicidal activity against Glomerella tucumanensis assessed as mycelial inhibition at 28 +/- 2 degC measured after 7 days by food poison technique
# Fusarium oxysporum [11] = experiment: Fungicidal activity against Fusarium oxysporum assessed as mycelial inhibition at 28 +/- 2 degC measured after 7 days by food poison technique
# Curvularia pallescens [12] = experiment: Fungicidal activity against Cochliobolus pallescens assessed as mycelial inhibition at 28 +/- 2 degC measured after 7 days by food poison technique
Structure (SMILES),inhibition at 100 ppm (Curvularia pallescens [1]) [%],inhibition at 100 ppm (Fusarium oxysporum [2]) [%],inhibition at 10 ppm (Fusarium oxysporum [3]) [%],inhibition at 10 ppm (Curvularia pallescens [4]) [%],inhibition at 10 ppm (Colletotrichum falcatum [5]) [%],inhibition at 100 ppm (Colletotrichum falcatum [6]) [%],inhibition at 1000 ppm (Curvularia pallescens [7]) [%],inhibition at 1000 ppm (Fusarium oxysporum [8]) [%],inhibition at 1000 ppm (Colletotrichum falcatum [9]) [%],MIC (Colletotrichum falcatum [10]) [µg/mL],MIC (Fusarium oxysporum [11]) [µg/mL],MIC (Curvularia pallescens [12]) [µg/mL]
CCOP(=O)(OCC)S/C(=N\N=C\c1ccc([N+](=O)[O-])cc1)N1CCN(/C(=N\N=C\c2ccc([N+](=O)[O-])cc2)SP(=O)(OCC)OCC)CC1,58.2,40.2,27.5,35.6,25.8,40.8,89.2,62.6,65.2,,,
COC(=O)Nc1nc2ccccc2[nH]1 [CARBENDAZIM],,,,,,,,,,4000,3000,4000
S=C(N/N=C/c1ccccc1)N1CCN(C(=S)N/N=C/c2ccccc2)CC1,32.1,25.6,14.3,20.6,14.1,28.9,57.4,48.8,53.6,,,
CCOP(=O)(OCC)S/C(=N/N=C/c1ccccc1Cl)N1CCN(/C(=N\N=C\c2ccccc2Cl)SP(=O)(OCC)OCC)CC1,86.8,82.4,56.8,47.7,55.2,70.6,88.2,100,85.6,,,
S=C(N/N=C/c1ccccc1Cl)N1CCN(C(=S)N/N=C/c2ccccc2Cl)CC1,47.3,42,25.5,27.4,21.2,30.8,66.2,69.2,60.3,,,
S=C(N/N=C/c1ccc(Cl)cc1)N1CCN(C(=S)N/N=C/c2ccc(Cl)cc2)CC1,49.2,41.6,28.7,38.5,24.8,35.4,68.4,64.8,68.2,,,
COC(=O)NC(=S)Nc1ccccc1NC(=S)NC(=O)OC [THIOPHANATE METHYL],,,,,,,,,,4000,4000,4000
CCOP(=O)(OCC)S/C(=N/N=C/c1ccccc1)N1CCN(/C(=N\N=C\c2ccccc2)SP(=O)(OCC)OCC)CC1,49.5,35.6,24.8,32.8,25.8,40.2,75,66.5,73.4,,,
CCOP(=O)(OCC)S/C(=N/N=C/c1ccc(OC)cc1)N1CCN(/C(=N\N=C\c2ccc(OC)cc2)SP(=O)(OCC)OCC)CC1,80.5,70.6,53.2,42.2,36.4,58.6,100,100,100,1000,1000,1000
O=[N+]([O-])c1ccc(/C=N/NC(=S)N2CCN(C(=S)N/N=C/c3ccc([N+](=O)[O-])cc3)CC2)cc1,31.1,23.9,16.2,22.7,11.6,24.3,59.6,44.8,46.6,,,
COc1ccc(/C=N/NC(=S)N2CCN(C(=S)N/N=C/c3ccc(OC)cc3)CC2)cc1,45.8,40.2,35.3,28.6,22.1,37.6,67.2,66.8,65.9,,,
CCOP(=O)(OCC)S/C(=N/N=C/c1ccc(Cl)cc1)N1CCN(/C(=N\N=C\c2ccc(Cl)cc2)SP(=O)(OCC)OCC)CC1,88.2,76.2,37.8,66.6,42.5,72.8,100,100,100,1000,1000,1000

# Reference: ChEMBL document CHEMBL3046592, “Organophosphorus derivatives containing piperazine dithiosemicarbazones as chemotherapeutants against fungal pathogens of sugarcane” (2005)
